Test results as given in PMC6089849 (Acta Pharmaceutica Sinica. B, 2018).
Several values for one entry are separate records, joined by “and”; a condition that tells them apart may be missing. Equal entries are not always repeated.

Tests used:
[1] = target: PDE9A2 (Homo sapiens, UniProt O76083); assay: In vitro bioassay for inhibition of PDE9; format: biochemical; conditions: for IC50: IC50 against PDE9, mean of three independent determinations
[2] = In vitro cell viability assay; format: cell-based; conditions: human, SH-SY5Y cells
Method in brief: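 SH-SY5Y cells seeded at 5 × 10^3 per well and allowed 24 h before test compound addition at 10, 20, 40, 60, 80 and 100 μmol/L. After 48 h exposure, MTT was added for 4 h at 37 °C. Formazan was dissolved in DMSO, and absorbance was read at 570 nm.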

Sequence of PDE9A2 (O76083 1-533 isoform O76083-2): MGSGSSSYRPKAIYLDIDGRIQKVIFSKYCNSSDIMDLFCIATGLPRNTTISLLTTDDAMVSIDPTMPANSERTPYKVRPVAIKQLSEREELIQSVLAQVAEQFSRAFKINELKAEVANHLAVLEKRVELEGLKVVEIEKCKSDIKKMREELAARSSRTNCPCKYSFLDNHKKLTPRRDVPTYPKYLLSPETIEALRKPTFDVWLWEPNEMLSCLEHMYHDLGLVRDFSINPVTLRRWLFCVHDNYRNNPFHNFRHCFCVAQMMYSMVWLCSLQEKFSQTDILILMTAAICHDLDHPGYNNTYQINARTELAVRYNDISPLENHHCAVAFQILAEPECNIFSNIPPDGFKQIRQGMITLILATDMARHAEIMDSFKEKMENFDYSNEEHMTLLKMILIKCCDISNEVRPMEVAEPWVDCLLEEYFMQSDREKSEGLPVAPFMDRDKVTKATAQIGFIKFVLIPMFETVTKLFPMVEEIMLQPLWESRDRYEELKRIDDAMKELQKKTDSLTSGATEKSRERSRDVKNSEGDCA

Structure (SMILES)	IC50 [1]	fold more potent than PF-04447943 (PDE9 IC50) ([1]; vs PF-04447943) [fold]	fold increase of IC50 potency compared with compound 5b ([1]; vs compound 5b) [fold]	viability at 48 h, 40 μmol/L [2] [%]	viability at 48 h, 100 μmol/L [2] [%]	inhibition against PDE9A ([1]; at the concentration of 5 mmol/L)
O=C1NC(=O)/C(=C/c2ccc(OCCNc3nc4c(cnn4C4CCCC4)c(=O)[nH]3)c(F)c2)S1 [Compound 11a, (Z)-5-(4-(2-((1-Cyclopentyl-4-oxo-4,5-dihydro-1H-pyrazolo[3,4-d]pyrimidin-6-yl)amino)ethoxy)-3-fluorobenzylidene)thiazolidine-2,4-dione]	< 5 nM	8	20	55	34	–
COc1cc(/C=C2\SC(=O)NC2=O)cc(F)c1OCCNc1nc2c(cnn2C2CCCC2)c(=O)[nH]1 [Compound 11c, (Z)-5-(4-(2-((1-Cyclopentyl-4-oxo-4,5-dihydro-1H-pyrazolo[3,4-d]pyrimidin-6-yl)amino)ethoxy)-3-fluoro-5-methoxybenzylidene)thiazolidine-2,4-dione]	< 5 nM and 3.3 nM	–	–	84	57	–
COc1cc(/C=C2\SC(=O)NC2=O)ccc1OCCNc1nc2c(cnn2C2CCCC2)c(=O)[nH]1 [Compound 11d, (Z)-5-(4-(2-((1-Cyclopentyl-4-oxo-4,5-dihydro-1H-pyrazolo[3,4-d]pyrimidin-6-yl)amino)ethoxy)-3-methoxybenzylidene)thiazolidine-2,4-dione]	76 nM	–	–	–	–	–
O=C1NC(=O)C(Cc2ccc(OCCNc3nc4c(cnn4C4CCCC4)c(=O)[nH]3)c(F)c2)S1 (centres unmarked) [Compound 14a, 5-(4-(2-((1-Cyclopentyl-4-oxo-4,5-dihydro-1H-pyrazolo[3,4-d]pyrimidin-6-yl)amino)ethoxy)-3-fluorobenzyl)thiazolidine-2,4-dione]	< 5 nM and 3.5 nM	–	–	82	52	–
COc1cc(CC2SC(=O)NC2=O)cc(F)c1OCCNc1nc2c(cnn2C2CCCC2)c(=O)[nH]1 (centres unmarked) [Compound 14c, 5-(4-(2-((1-Cyclopentyl-4-oxo-4,5-dihydro-1H-pyrazolo[3,4-d]pyrimidin-6-yl)amino)ethoxy)-3-fluoro-5-methoxybenzyl)thiazolidine-2,4-dione]	< 5 nM and 4.2 nM	–	–	93	62	–
C[C@@H](COc1ccc(CC2SC(=O)NC2=O)cc1)Nc1nc2c(cnn2C2CCCC2)c(=O)[nH]1 (stereo partly drawn) [Compound 15, 5-(4-((S)-2-((1-Cyclopentyl-4-oxo-4,5-dihydro-1H-pyrazolo[3,4-d]pyrimidin-6-yl)amino)propoxy)benzyl)thiazolidine-2,4-dione]	98 nM	–	–	–	–	–
CN(CCOc1ccc(CC2SC(=O)NC2=O)cc1)c1ccccn1 (centres unmarked) [Rosiglitazone, reference compound]	–	–	–	–	–	no inhibition
